Data: ChEMBL document CHEMBL2021854, “2-Aminopyrimidine based 4-aminoquinoline anti-plasmodial agents. Synthesis, biological activity, structure-activity relationship and mode of action studies” (Eur J Med Chem, 2012)

Tested on: Plasmodium falciparum
Test: Resistant factor, ratio of IC50 for chloroquine-resistant Plasmodium falciparum K1 to IC50 for chloroquine-sensitive Plasmodium falciparum 3D7
Type: functional
Conditions: not given
Summary of the method: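 Resistance factor computed as IC50 against K1 divided by IC50 against 3D7, both from the [3H]hypoxanthine incorporation assay.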

Row | Compound | Ratio IC50
1 | CCOC(=O)c1c(C)nc(NCCCCCCCCNc2ccnc3cc(Cl)ccc23)nc1-c1ccccc1 | 2.047
2 | C[C@H]1[C@H](OC(=O)CCC(=O)O)O[C@@H]2O[C@@]3(C)CC[C@H]4[C@H](C)CC[C@@H]1[C@@]24OO3 [ARTESUNATE] | 0.5418
3 | CCOC(=O)c1c(C)nc(NCC(C)Nc2ccnc3cc(Cl)ccc23)nc1-c1ccccc1 (centres undefined) | 1.7683
4 | CCOC(=O)c1c(C)nc(Nc2ccccc2Nc2ccnc3cc(Cl)ccc23)nc1-c1ccccc1 | 1.842
5 | CCOC(=O)c1c(C)nc(NCCCCCCCCCCCCNc2ccnc3cc(Cl)ccc23)nc1-c1ccccc1 | 3.22
6 | CCOC(=O)c1c(C)nc(NCCCCCCCCCCNc2ccnc3cc(Cl)ccc23)nc1-c1ccccc1 | 0.2744
7 | Cc1nc(NCCCNc2ccnc3cc(Cl)ccc23)nc(-c2ccccc2[N+](=O)[O-])c1C(=O)OC(C)C | 0.1173

Tested on: Influenza A virus
Test: Antiviral activity against Influenza A virus H3N2 infected in MDCK cells assessed as inhibition of virus-induced cytopathogenicity after 4 days by colorimetric formazan-based MTS assay
Type: functional, organism-based
Conditions: 96 h

Row | Compound | EC50 [nM]
8 | CC(N)C12CC3CC(CC(C3)C1)C2 (centres undefined) [RIMANTADINE] | > 200000

Tested on: not listed separately
Test: Cytotoxicity against MDCK cells assessed as minimum compound concentration required to causes microscopically detectable alteration of normal cell morphology
Type: cell-based, Canis lupus familiaris
Conditions: dog
Summary of the method: (§1)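 Confluent, non-proliferating cell cultures were exposed to the compounds. The endpoint was the minimum concentration producing a microscopically detectable alteration of normal cell morphology.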

Row | Compound | MCC [µM]
9 | CC(N)C12CC3CC(CC(C3)C1)C2 (centres undefined) [RIMANTADINE] | > 200

Tested on: Human alphaherpesvirus 2
Test: Antiviral activity against HSV2 G infected in HEL cells assessed as inhibition of virus-induced cytopathogenicity after 4 days
Type: functional, organism-based
Conditions: Human alphaherpesvirus 2, strain G, 96 h
Summary of the method: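 Confluent HEL, Vero or HeLa monolayers were inoculated with 100 CCID50 of virus in the presence of varying concentrations of compound. Cytopathicity was scored when it reached completion in untreated, virus-infected control cultures.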

Row | Compound | EC50 [nM]
10 | Nc1ccn(C[C@@H](CO)OCP(=O)(O)O)c(=O)n1 [CIDOFOVIR] | 900

Tested on: Vesicular stomatitis virus
Test: Antiviral activity against Vesicular stomatitis virus infected in HEL cells assessed as inhibition of virus-induced cytopathogenicity after 4 days
Type: functional, organism-based
Conditions: 96 h
Summary of the method: (§2)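 Confluent HEL or HeLa monolayers infected with 100 CCID50 of virus in the presence of varying compound concentrations.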

Row | Compound | EC50 [nM]
11 | Nc1nc2c(ncn2COCCO)c(=O)[nH]1 [ACYCLOVIR] | > 250000
12 | O=c1[nH]c(=O)n([C@H]2C[C@H](O)[C@@H](CO)O2)cc1/C=C/Br [BRIVUDINE] | > 250000
13 | Nc1ccn(C[C@@H](CO)OCP(=O)(O)O)c(=O)n1 [CIDOFOVIR] | > 250000

Tested on: HeLa
Test: Cytotoxicity against human HeLa cells assessed as cell viability by colorimetric formazan-based MTS assay
Conditions: not given

Row | Compound | CC50 [nM]
14 | Nc1nc2c(ncn2COCCO)c(=O)[nH]1 [ACYCLOVIR] | 541000
15 | O=c1[nH]c(=O)n([C@H]2C[C@H](O)[C@@H](CO)O2)cc1/C=C/Br [BRIVUDINE] | 362000
16 | Nc1ccn(C[C@@H](CO)OCP(=O)(O)O)c(=O)n1 [CIDOFOVIR] | 50800

Tested on: Human alphaherpesvirus 3
Test: Antiviral activity against […] expressing thymidine kinase infected in HEL cells assessed as reduction of virus plaque formation after 4 days
Type: functional, cell-based
Conditions: Human alphaherpesvirus 3, strain Oka vaccine, 96 h

Row | Compound | EC50 [nM]
17 | O=c1[nH]c(=O)n([C@H]2C[C@H](O)[C@@H](CO)O2)cc1/C=C/Br [BRIVUDINE] | 19

Tested on: not listed separately
Test: Inhibition of beta-hematin formation assessed as Ferriprotoporphyrin IX biomineralisation at 1 mg/ml after 24 hrs
Type: functional
Conditions: not given
Summary of the method: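 Hemin chloride (0.5 mg/ml in DMSO) mixed with 0.5 M sodium acetate buffer pH 4.4 and drug or solvent control, incubated 37 °C for 24 h. Pellet washed with DMSO to remove unreacted hemin, dissolved in 0.1 N NaOH, absorbance read at 405 nm; percent inhibition relative to control. Highest concentration tested 1 mg/ml.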

Row | Compound | inhibition [%]
18 | CCOC(=O)c1c(C)nc(NCCCCCCCCNc2ccnc3cc(Cl)ccc23)nc1-c1ccccc1 | 56
19 | CCOC(=O)c1c(C)nc(NCC(C)Nc2ccnc3cc(Cl)ccc23)nc1-c1ccccc1 (centres undefined) | 35
20 | CCOC(=O)c1c(C)nc(Nc2ccccc2Nc2ccnc3cc(Cl)ccc23)nc1-c1ccccc1 | 53
21 | Cc1nc(NCCCNc2ccnc3cc(Cl)ccc23)nc(-c2ccccc2[N+](=O)[O-])c1C(=O)OC(C)C | 89

Tested on: Plasmodium falciparum
Test: Antiplasmodial activity chloroquine-sensitive Plasmodium falciparum 3D7 infected in human A+ erythrocytes assessed as inhibition of [3H]-hypoxanthine incorporation after 24 hrs by scintillation counting
Type: functional, organism-based
Conditions: not given

Row | Compound | IC50 [nM]
22 | CCOC(=O)c1c(C)nc(NCCCCCCCCNc2ccnc3cc(Cl)ccc23)nc1-c1ccccc1 | 252
23 | C[C@H]1[C@H](OC(=O)CCC(=O)O)O[C@@H]2O[C@@]3(C)CC[C@H]4[C@H](C)CC[C@@H]1[C@@]24OO3 [ARTESUNATE] | 5.3
24 | CCOC(=O)c1c(C)nc(NCC(C)Nc2ccnc3cc(Cl)ccc23)nc1-c1ccccc1 (centres undefined) | 15900
25 | CCOC(=O)c1c(C)nc(Nc2ccccc2Nc2ccnc3cc(Cl)ccc23)nc1-c1ccccc1 | 14800
26 | CCOC(=O)c1c(C)nc(NCCCCCCCCCCCCNc2ccnc3cc(Cl)ccc23)nc1-c1ccccc1 | 265
27 | CCOC(=O)c1c(C)nc(NCCCCCCCCCCNc2ccnc3cc(Cl)ccc23)nc1-c1ccccc1 | 1780
28 | Cc1nc(NCCCNc2ccnc3cc(Cl)ccc23)nc(-c2ccccc2[N+](=O)[O-])c1C(=O)OC(C)C | 1960

Tested on: Plasmodium falciparum
Test: Antiplasmodial activity chloroquine-resistant Plasmodium falciparum K1 infected in human A+ erythrocytes assessed as inhibition of [3H]-hypoxanthine incorporation after 24 hrs by scintillation counting
Type: functional, organism-based
Conditions: not given

Row | Compound | IC50 [nM]
29 | CCOC(=O)c1c(C)nc(NCCCCCCCCNc2ccnc3cc(Cl)ccc23)nc1-c1ccccc1 | 516
30 | C[C@H]1[C@H](OC(=O)CCC(=O)O)O[C@@H]2O[C@@]3(C)CC[C@H]4[C@H](C)CC[C@@H]1[C@@]24OO3 [ARTESUNATE] | 2.8
31 | CCOC(=O)c1c(C)nc(NCC(C)Nc2ccnc3cc(Cl)ccc23)nc1-c1ccccc1 (centres undefined) | 28100
32 | CCOC(=O)c1c(C)nc(Nc2ccccc2Nc2ccnc3cc(Cl)ccc23)nc1-c1ccccc1 | 27300
33 | CCOC(=O)c1c(C)nc(NCCCCCCCCCCCCNc2ccnc3cc(Cl)ccc23)nc1-c1ccccc1 | 854
34 | CCOC(=O)c1c(C)nc(NCCCCCCCCCCNc2ccnc3cc(Cl)ccc23)nc1-c1ccccc1 | 488
35 | Cc1nc(NCCCNc2ccnc3cc(Cl)ccc23)nc(-c2ccccc2[N+](=O)[O-])c1C(=O)OC(C)C | 229

Tested on: not listed separately
Test: Cytotoxicity against human HEL cells assessed as minimum compound concentration required to causes microscopically detectable alteration of normal cell morphology
Type: cell-based
Conditions: not given
Summary of the method: as §1

Row | Compound | MCC [µM]
36 | Nc1nc2c(ncn2COCCO)c(=O)[nH]1 [ACYCLOVIR] | > 250
37 | O=c1[nH]c(=O)n([C@H]2C[C@H](O)[C@@H](CO)O2)cc1/C=C/Br [BRIVUDINE] | > 250
38 | Nc1ccn(C[C@@H](CO)OCP(=O)(O)O)c(=O)n1 [CIDOFOVIR] | > 317

Tested on: Influenza B virus
Test: Antiviral activity against Influenza B virus infected in MDCK cells assessed as reduction visual scoring of virus-induced cytopathogenicity after 4 days
Type: functional, organism-based
Conditions: 96 h
Summary of the method: (§3)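 MDCK monolayers infected with 100 CCID50 of influenza A (H1N1 or H3N2) or influenza B, with varying compound concentrations. Cytopathicity read when untreated infected controls reached complete CPE.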

Row | Compound | EC50 [nM]
39 | CC(N)C12CC3CC(CC(C3)C1)C2 (centres undefined) [RIMANTADINE] | > 200000

Tested on: Influenza B virus
Test: Antiviral activity against Influenza B virus infected in MDCK cells assessed as inhibition of virus-induced cytopathogenicity after 4 days by colorimetric formazan-based MTS assay
Type: functional, organism-based
Conditions: 96 h

Row | Compound | EC50 [nM]
40 | CC(N)C12CC3CC(CC(C3)C1)C2 (centres undefined) [RIMANTADINE] | > 200000

Tested on: Human betaherpesvirus 5
Test: Antiviral activity against Cytomegalovirus AD-169 infected in HEL cells assessed as inhibition of virus plaque formation after 4 days
Type: functional, organism-based
Conditions: Human betaherpesvirus 5, AD169, HEL, 96 h

Row | Compound | EC50 [nM]
41 | Nc1ccn(C[C@@H](CO)OCP(=O)(O)O)c(=O)n1 [CIDOFOVIR] | 369

Tested on: Human betaherpesvirus 5
Test: Antiviral activity against Human cytomegalovirus Davis infected in HEL cells assessed as inhibition of virus plaque formation after 4 days
Type: functional, organism-based
Conditions: Human betaherpesvirus 5, Davis, 96 h

Row | Compound | EC50 [nM]
42 | Nc1ccn(C[C@@H](CO)OCP(=O)(O)O)c(=O)n1 [CIDOFOVIR] | 102

Tested on: Influenza A virus
Test: Antiviral activity against Influenza A virus H3N2 infected in MDCK cells assessed as reduction visual scoring of virus-induced cytopathogenicity after 4 days
Type: functional, organism-based
Conditions: 96 h
Summary of the method: as §3

Row | Compound | EC50 [nM]
43 | CC(N)C12CC3CC(CC(C3)C1)C2 (centres undefined) [RIMANTADINE] | > 200000

Tested on: Human alphaherpesvirus 1
Test: Antiviral activity against HSV1 KOS infected in HEL cells assessed as inhibition of virus-induced cytopathogenicity after 4 days
Type: functional, organism-based
Conditions: Human alphaherpesvirus 1, KOS, 96 h
Summary of the method: as §2

Row | Compound | EC50 [nM]
44 | Nc1ccn(C[C@@H](CO)OCP(=O)(O)O)c(=O)n1 [CIDOFOVIR] | 900
